Laboratory results reported in ChEMBL document CHEMBL1152770, “Inhibitors of hepatitis C virus polymerase: synthesis and biological characterization of unsymmetrical dialkyl-hydroxynaphthalenoyl-benzothiadiazines” (J Med Chem, 2009).
pEC50, pIC50: −log10 of the molar value.

How the values were obtained:
[1] = Cytotoxicity against human HuH7 cells by MTT assay; type: cell-based, Huh-7; details: read-out: TD50 (the source's name)
Procedure, shortened: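 Cytotoxicity in Huh-7 replicon cultures measured by MTT colorimetric assay after the four-day incubation.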

[2] = Terminal phase volume of distribution in rat at 5 mg/kg, iv; type: ADME, organism-based; parameters: dose 5 mg/kg, route intravenous; details: in vivo, read-out: Vbeta
Procedure, shortened: (§1)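 Single intravenous dose. Heparinized plasma sampled at 0.1, 0.25, 0.5, 1, 2, 4, 6, 9, 12 and 24 h, plus 3 and 15 h in dog. Drug was isolated by acetonitrile protein precipitation and quantified by LC-MS in negative-ion MRM mode (m/z 516.2→437.0) against an internal standard. Concentrations came from unweighted linear regression of spiked standards.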

[3] = Plasma clearance in dog at 5 mg/kg, iv; type: ADME, organism-based, Canis lupus familiaris; parameters: dose 5 mg/kg, route intravenous
Procedure, shortened: (§2)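 Vehicle DMSO:PEG400 (10:90, v/v). Dosing at 5 mg/kg in rat and monkey; dog 5 mg/kg or 2.5 mg/kg. Protein precipitation with acetonitrile, then LC-MS/MS in negative-ion MRM (m/z 516.2→437.0) against spiked standards with internal standard.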

[4] = Drug level in rat liver at 5 mg/kg, po after 6 hrs; type: ADME, organism-based; parameters: dose 5 mg/kg, route oral; details: read-out: Drug uptake
Procedure, shortened: (§3)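 Rats dosed orally at 5 mg/kg, four groups, sacrificed at 6 and 12 h. Plasma and liver homogenate extracted by acetonitrile protein precipitation with internal standard and quantified by LC-MS (negative-ion MRM). Liver/plasma ratio taken from the two concentrations.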

[5] = AUC in dog at 5 mg/kg, iv; type: ADME, organism-based, Canis lupus familiaris; parameters: dose 5 mg/kg, route intravenous; details: plasma; procedure, shortened: as §2
[6] = Volume of distribution at steady state in dog at 5 mg/kg, iv; type: ADME, organism-based, Canis lupus familiaris; parameters: dose 5 mg/kg, route intravenous; details: in vivo, read-out: Vdss; procedure, shortened: as §1
[7] = Elimination half life in dog at 5 mg/kg, iv; type: ADME, organism-based, Canis lupus familiaris; parameters: dose 5 mg/kg, route intravenous; details: in vivo, read-out: beta t1/2 (converted); procedure, shortened: as §2
Hepatitis C virus [8] = experiment: Antiviral activity against HCV 1a containing chimeric genotype 1a-H77/1b-con1 subgenom in human Huh7 cells assessed as reduction in viral RNA after 4 days by RT-PCR; details: subtype 1a, Huh-7, 96 h
[9] = Elimination half life in monkey at 5 mg/kg, iv; type: ADME, organism-based, Macaca mulatta; parameters: dose 5 mg/kg, route intravenous; details: rhesus monkey, in vivo, read-out: beta t1/2 (converted); procedure, shortened: as §2
[10] = Inhibition of HCV isolate H77 NS5B polymerase after 3 hrs by scintillation counting
[11] = Drug level in rat liver at 5 mg/kg, po after 12 hrs; type: ADME, organism-based; parameters: dose 5 mg/kg, route oral; details: read-out: Drug uptake; procedure, shortened: as §3
[12] = Elimination half life in rat at 5 mg/kg, iv; type: ADME, organism-based; parameters: dose 5 mg/kg, route intravenous; details: in vivo, read-out: beta t1/2 (converted); procedure, shortened: as §2
[13] = Metabolic stability in dog liver microsomes assessed as intrinsic clearance; type: ADME, Canis lupus familiaris, Microsome
[14] = Volume of distribution at steady state in rat at 5 mg/kg, iv; type: ADME, organism-based; parameters: dose 5 mg/kg, route intravenous; details: in vivo, read-out: Vdss; procedure, shortened: as §1
[15] = Metabolic stability in dog hepatocytes assessed as intrinsic clearance; type: ADME, cell-based, Canis lupus familiaris, Liver, Hepatocyte
[16] = AUC in monkey at 5 mg/kg, iv; type: ADME, organism-based, Macaca mulatta; parameters: dose 5 mg/kg, route intravenous; details: rhesus monkey, plasma; procedure, shortened: as §2
Hepatitis C virus [17] = experiment: Ratio of EC50 for HCV isolate Con1 in presence of 40% human serum to EC50 for HCV isolate Con1; type: functional, Hepacivirus hominis
Procedure, shortened: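 Genotype 1b-con1 subgenomic replicon in Huh-7 cells. Four-day incubation with inhibitor in medium with 5% FBS, with or without 40% human serum. EC50 from the fall in HCV RNA copy number by real-time PCR. Ratio is EC50 with serum over EC50 without.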

[18] = Plasma clearance in monkey at 5 mg/kg, iv; type: ADME, organism-based, Macaca mulatta; parameters: dose 5 mg/kg, route intravenous; details: rhesus monkey; procedure, shortened: as §2
[19] = Metabolic stability in monkey liver microsomes assessed as intrinsic clearance; type: ADME, Macaca mulatta, Microsome; details: rhesus monkey
[20] = Metabolic stability in human liver microsomes assessed as intrinsic clearance; type: ADME, Microsome
[21] = Volume of distribution at steady state in monkey at 5 mg/kg, iv; type: ADME, organism-based, Macaca mulatta; parameters: dose 5 mg/kg, route intravenous; details: rhesus monkey, in vivo, read-out: Vdss; procedure, shortened: as §1
[22] = Terminal phase volume of distribution in dog at 5 mg/kg, iv; type: ADME, organism-based, Canis lupus familiaris; parameters: dose 5 mg/kg, route intravenous; details: in vivo, read-out: Vbeta; procedure, shortened: as §2
[23] = AUC in rat at 5 mg/kg, iv; type: ADME, organism-based; parameters: dose 5 mg/kg, route intravenous; details: plasma; procedure, shortened: as §2
[24] = Plasma clearance in rat at 5 mg/kg, iv; type: ADME, organism-based; parameters: dose 5 mg/kg, route intravenous; procedure, shortened: as §2
Hepatitis C virus [25] = experiment: Antiviral activity against HCV isolate Con1 in human Huh7 cells assessed as reduction in viral RNA after 4 days by RT-PCR; details: isolate Con1, Huh-7, 96 h
[26] = Metabolic stability in monkey hepatocytes assessed as intrinsic clearance; type: ADME, cell-based, Macaca mulatta, Liver, Hepatocyte; details: rhesus monkey
Hepatocyte [27] = experiment: Metabolic stability in rat hepatocytes assessed as intrinsic clearance; type: ADME, cell-based, Liver
[28] = Inhibition of HCV isolate BK NS5B polymerase after 3 hrs by scintillation counting
Hepatocyte [29] = experiment: Metabolic stability in human hepatocytes assessed as intrinsic clearance; type: ADME, cell-based, Liver
[30] = Terminal phase volume of distribution in monkey at 5 mg/kg, iv; type: ADME, organism-based, Macaca mulatta; parameters: dose 5 mg/kg, route intravenous; details: rhesus monkey, in vivo, read-out: Vbeta; procedure, shortened: as §1
[31] = Metabolic stability in rat liver microsomes assessed as intrinsic clearance; type: ADME, Microsome
Hepatitis C virus [32] = experiment: Antiviral activity against HCV genotype 1 infected in human assessed as reduction in viral titer after 48 hrs; type: functional, Hepacivirus hominis

Question: With CC(C)CC[C@@]1(C)C(=O)C(C2=NS(=O)(=O)c3cc(NS(C)(=O)=O)ccc3N2)=C([O-])c2ccccc21.[Na+] as the compound, how does the CC50 [1] read?
Answer: 35300 nM

Question: What about the Vd [2] of the same compound?
Answer: 1.97 L/kg

Question: And the clearance [3]?
Answer: 7.33 mL/min/kg

Question: And the concentration at 6 h [4]?
Answer: 3800 ng/g

Question: And the AUC [5]?
Answer: 11800 ng·h/mL

Question: What about the Vd [6] of the same compound?
Answer: 1.1 L/kg

Question: What about the half-life [7] of the same compound?
Answer: 2.7 h

Question: What about the pEC50 (Hepatitis C virus [8]) of the same compound?
Answer: 7.96

Question: And the half-life [9]?
Answer: 0.7 h

Question: What about the pIC50 [10] of the same compound?
Answer: 8.89

Question: And the concentration at 12 h [11]?
Answer: 1430 ng/g

Question: And the half-life [12]?
Answer: 1.2 h

Question: What about the microsomal CLint [13] of the same compound?
Answer: 3.5 µL/min/mg

Question: What about the Vd [14] of the same compound?
Answer: 1.72 L/kg

Question: What about the CL [15] of the same compound?
Answer: 2.2 µL/min/mg

Question: And the AUC [16]?
Answer: 10200 ng·h/mL

Question: And the “Ratio EC50” value (Hepatitis C virus [17])?
Answer: 14

Question: What about the clearance [18] of the same compound?
Answer: 8.5 mL/min/kg

Question: What about the microsomal CLint [19] of the same compound?
Answer: 62 µL/min/mg

Question: What about the microsomal CLint [20] of the same compound?
Answer: 29.6 µL/min/mg

Question: And the Vd [21]?
Answer: 0.19 L/kg

Question: What about the Vd [22] of the same compound?
Answer: 1.74 L/kg

Question: What about the AUC [23] of the same compound?
Answer: 5200 ng·h/mL

Question: What about the clearance [24] of the same compound?
Answer: 16 mL/min/kg

Question: And the pEC50 (Hepatitis C virus [25])?
Answer: 8.52

Question: What about the CL [26] of the same compound?
Answer: 29.2 µL/min/mg

Question: What about the CL (Hepatocyte [27]) of the same compound?
Answer: 9 µL/min/mg

Question: What about the pIC50 [28] of the same compound?
Answer: 9.05

Question: What about the CL (Hepatocyte [29]) of the same compound?
Answer: 6.8 µL/min/mg

Question: What about the Vd [30] of the same compound?
Answer: 0.5 L/kg

Question: What about the microsomal CLint [31] of the same compound?
Answer: 36.3 µL/min/mg

Question: With COc1ccc2c(O[C@@H]3C[C@H]4C(=O)N[C@]5(C(=O)O)C[C@H]5/C=C\CCCCC[C@H](NC(=O)OC5CCCC5)C(=O)N4C3)cc(-c3csc(NC(C)C)n3)nc2c1 as the compound, how does the pEC50 (Hepatitis C virus [8]) read?
Answer: 8.52

Question: What about the pEC50 (Hepatitis C virus [25]) of the same compound?
Answer: 8.52

Question: What about the Activity (Hepatitis C virus [32]) of the same compound?
Answer: 2
